Reference: paper PMC8857066 (Bioorganic & medicinal chemistry letters, 2022)
Blank lines part the entries; values can stand above or below the compound they belong to.

Tests used:
[1] = target: T1, fluorescein-labeled WIL-FL LC dimer (WIL-FL*) (Homo sapiens, UniProt P01721, K101C); settings: previous study; cited from earlier work
[2] = target: fluorescein-labeled WIL-FL* T46L/F49Y LC dimer (Homo sapiens, UniProt P01721, K101C/T66L); experiment: protease-coupled fluorescence polarization; assay type: biochemical; settings: for increased potency compared to stabilizer 1 in the PCFP assays (up to): highest ratio across the two PCFP assays (WIL-FL* and WIL-FL* T46L/F49Y)
[3] = test system: unlabeled WIL-FL LC dimer; experiment: proteinase K sensitivity assay, single dose; assay type: biochemical, human; settings: 10 μM stabilizer
Summary of the method: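 Unlabelled WIL-FL LC dimer (2.5 μM) was treated with test compound (10 μM) and proteinase K (50 nM) for 2 h at 37 °C. Remaining intact dimer was quantified by size-exclusion chromatography. Fold protection is the fraction of dimer remaining with compound, corrected for residual dimer in the vehicle (1% DMSO) control. Mean of ≥3 independent replicates ± 1 SD.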

[4] = target: T1, fluorescein-labeled WIL-FL LC dimer (WIL-FL*); experiment: protease-coupled fluorescence polarization; assay type: biochemical
[5] = test system: FL LC dimers; settings: cited from earlier work

fluorescein-labeled WIL-FL* T46L/F49Y LC dimer, sequence (P01721 20-117 T66L/K101C): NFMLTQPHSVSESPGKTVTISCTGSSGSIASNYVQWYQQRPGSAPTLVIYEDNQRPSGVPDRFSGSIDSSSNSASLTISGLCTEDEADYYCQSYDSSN
T1 sequence (P01721 20-117 K101C): as the sequence (P01721 20-117 T66L/K101C) above, with L47T counted along it

SMILES: CCN(CC)c1ccc2c(C)c(CCOC(=O)NCc3ccccc3)c(=O)oc2c1 [2-(7-(diethylamino)-4-methyl-2-oxo-2H-chromen-3-yl)ethyl benzylcarbamate]
improved potency compared to 1 in the PCFP assays [1]: more than ten-fold

SMILES: CCN(CC)c1ccc2c(C)c(CCC(=O)NCCc3cccnc3)c(=O)oc2c1 [Compound 11]
potency increase for WIL-FL* T46L/F49Y compared to stabilizer 1 ([2]; ratio of EC50 values): two-fold | increase in fold protection for unlabeled WIL-FL compared to stabilizer 1 [3]: 0.33 | potency increase for WIL-FL* compared to stabilizer 1 ([4]; ratio of EC50 values): 2.6 fold

maximal fluorescence polarization compared to compound 1 ([4]; PCFP dose-response (Figure S3)): lower
SMILES: CCN(CC)c1ccc2c(C)c(CCNC(=O)CCc3ccccc3)c(=O)oc2c1 [Compound 16]

SMILES: CCN(CC)c1ccc2c(C)c(CCNC(=O)NCc3cccc(-c4c[nH]cn4)c3)c(=O)oc2c1 [Compound 21]
increased potency compared to stabilizer 1 in the PCFP assays (up to) [2]: up to 56 fold

SMILES: CCN(CC)c1ccc2c(C)c(CCNC(=O)NCc3ccc4ccccc4c3)c(=O)oc2c1 [Compound 23]
increased potency compared to stabilizer 1 in the PCFP assays (up to) [2]: ≤ 150 fold

SMILES: CN(C)c1ccc2nc3ccc(=[N+](C)C)cc-3sc2c1 [methylene blue]
stabilization of FL LC dimers [5]: do not stabilize FL LC dimers

SMILES: O=C(O)c1cc(/N=N/c2ccc(S(=O)(=O)Nc3ccccn3)cc2)ccc1O [sulfasalazine]
stabilization of FL LC dimers [5]: do not stabilize FL LC dimers
